This note sets out measurements from PubChem BioAssay AID651869 (Broad Institute, 2012).

For this test, the system named is T. cruzi CAI/72 in BESM cells, trypomastigote emergence, microscopy. As to the kind of experiment: intracellular T. cruzi clearance after withdrawal – imaging, CAI/72 strain, BESM host cells, 29-day treatment, set 2, mechanism study for T. cruzi inhibitor project, late-stage follow-up (AID 651869). As to conditions: active compounds read high. An outline of the steps:
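Assay system: bovine embryo skeletal muscle (BESM) cells infected with Trypanosoma cruzi CAI/72. Timing: dosing on alternate days across 29 days, then 20-day withdrawal. Signal: daily light-microscope check for trypomastigote release.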
Take `O=C(Cn1ccnc1[N+](=O)[O-])NCc1ccccc1`: the cidality slope score was 12.

As for `C[C@@H]1CN([C@H](C)CO)C(=O)c2cccc(NC(=O)c3ccncc3)c2O[C@H]1CN(C)Cc1ccccc1`, the cidality slope score was 85.

Take `C[C@H](CO)N1C[C@H](C)[C@H](CN(C)Cc2ccc(Oc3ccccc3)cc2)Oc2c(NC(=O)c3ccncc3)cccc2C1=O`: the cidality slope score was 85.

Take `C[C@H]1CN([C@@H](C)CO)C(=O)c2cccc(NC(=O)c3ccncc3)c2O[C@@H]1CN(C)Cc1ccc(Oc2ccccc2)cc1`: the cidality slope score is 1100.

Consider `CC(C)N1C[C@@H](C)[C@H](CN(C)Cc2cccc(Oc3ccccc3)c2)Oc2c(NC(=O)c3ccncc3)cccc2C1=O`, for which the cidality slope score was 1100.

As to `C[C@H]1CN([C@@H](C)CO)C(=O)c2cccc(NC(=O)c3ccncc3)c2O[C@H]1CN(C)Cc1ccc(Oc2ccccc2)cc1`, the cidality slope score was 1100.

`C[C@@H]1CN([C@H](C)CO)C(=O)c2cccc(NC(=O)c3ccncc3)c2O[C@H]1CN(C)Cc1ccc(Oc2ccccc2)cc1`: the cidality slope score is 1100.

With `C[C@@H]1CN([C@@H](C)CO)C(=O)c2cccc(NC(=O)c3ccncc3)c2O[C@H]1CN(C)Cc1ccc(Oc2ccccc2)cc1`, the cidality slope score was 1100.

On to `C[C@@H]1CN([C@@H](C)CO)C(=O)c2cccc(NC(=O)c3ccncc3)c2O[C@H]1CN(C)Cc1cccc(Cl)c1`, for which the cidality slope score is 75.

As to `C[C@@H]1CN([C@@H](C)CO)C(=O)c2cccc(NC(=O)c3ccncc3)c2O[C@H]1CN(C)Cc1ccc(Cl)cc1`, the cidality slope score was 7.6.
